Experimental data pooled from the literature.
Compare with care: the assays were run in different laboratories. Values after ≈ are worked out from the molar mass of the structure shown.
Organism: Lodderomyces parapsilosis
Effect on: microbial growth

| SMILES | technique | strain | time | endpoint | result |
| --- | --- | --- | --- | --- | --- |
| OC(Cn1cncn1)(Cn1cncn1)c1ccc(F)cc1F | broth dilution |  | 24 h | MIC90 | 0.5 µg/mL (≈ 1.63 µM) |
| CC(=O)N1CCN(c2ccc(OCC3COC(Cn4ccnc4)(c4ccc(Cl)cc4Cl)O3)cc2)CC1 (stereo not shown) |  |  |  | MIC90 | 0.125 µg/mL (≈ 0.235 µM) |
| CCCCCCCCCCN1CCN(CC(O)(Cn2cncn2)c2ccc(F)cc2F)CC1 (stereo not shown) | broth dilution | ATCC22019 | 48 h | MIC | 0.015 µg/mL (≈ 0.0324 µM) |
| C[C@@H]1[C@H](O)[C@@H](C)/C=C/C=C/C=C/C=C/C=C/C=C/C=C/[C@H](O[C@@H]2O[C@H](C)[C@@H](O)[C@H](N)[C@@H]2O)C[C@@H]2O[C@](O)(C[C@@H](O)C[C@@H](O)[C@H](O)CC[C@@H](O)C[C@@H](O)CC(=O)O[C@H]1C)C[C@H](O)[C@H]2C(=O)O | broth dilution |  |  | MIC | 0.25 µg/mL (≈ 0.271 µM) |
| C[C@@H](c1ncncc1F)[C@](O)(Cn1cncn1)c1ccc(F)cc1F |  |  |  | MIC90 | 0.016 µg/mL (≈ 0.0458 µM) |
| CCCCCCCCCCCCCN1CCNCC1 | broth dilution | ATCC22019 | 48 h | MIC | 1.95 µg/mL (≈ 7.26 µM) |
| CC(=O)c1ccc(-c2ccc3oc(C(=O)c4cc(O)c(O)c(O)c4)cc3c2)cc1 | broth dilution |  |  | MIC | 2 to 4 µg/mL (≈ 5.15 to 10.3 µM) |
| C[C@@H]1[C@H](O)[C@@H](C)/C=C/C=C/C=C/C=C/C=C/C=C/C=C/[C@H](O[C@@H]2O[C@H](C)[C@@H](O)[C@H](N)[C@@H]2O)C[C@@H]2O[C@](O)(C[C@@H](O)C[C@@H](O)[C@H](O)CC[C@@H](O)C[C@@H](O)CC(=O)O[C@H]1C)C[C@H](O)[C@H]2C(=O)O |  |  |  | MIC90 | 0.125 µg/mL (≈ 0.135 µM) |
| CCCCCCCCCCCCCCN1CCN(CC(O)(Cn2cncn2)c2ccc(F)cc2F)CC1 (stereo not shown) | broth dilution | ATCC22019 | 48 h | MIC | > 31.3 µg/mL |
| O=C1/C(=C/c2cc(O)c(O)c(O)c2)Oc2cccc(O)c21 | broth dilution |  |  | MIC | 16 µg/mL (≈ 55.9 µM) |
